Reference: ChEMBL document CHEMBL3588826, “Chimeric derivatives of functionalized amino acids and α-aminoamides: compounds with anticonvulsant activity in seizure models and inhibitory actions on central, peripheral, and cardiac isoforms of voltage-gated sodium channels” (Bioorg Med Chem, 2015)
Active and inactive are the calls of the source. The calls are words filed in the database; no cut-off is given here.

Assays:
[1] = system: Rattus norvegicus; assay: Anticonvulsant activity in ip dosed albino Sprague-Dawley rat by maximal electroshock seizure test; type: functional
Procedure, shortened: (§1)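 Screened under the NIH Anticonvulsant Screening Program in male rodents, with mice and rats dosed ip and rats also dosed po. Maximal electroshock (MES) and 6 Hz (32 mA) psychomotor seizure tests were run.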

[2] = Behavioural toxicity in po dosed albino Sprague-Dawley rat; conditions: in vivo
[3] = system: Rattus norvegicus; assay: Anticonvulsant activity in po dosed albino Sprague-Dawley rat by maximal electroshock seizure test; type: functional; procedure, shortened: as §1
[4] = Behavioural toxicity in po dosed albino Sprague-Dawley rat measured at 0.25 - 4 hrs; type: organism-based; conditions: in vivo
Procedure, shortened: (§2)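 Male albino Sprague-Dawley rats were dosed ip or orally. […] Protective index = TD50/ED50, the ED50 taken from maximal electroshock by the same route.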

[5] = Neurotoxicity in ip dosed albino Carworth Farms No. 1 mouse measured at 0.25 hrs by rotarod test; type: toxicity, organism-based; conditions: in vivo
[6] = system: Rattus norvegicus; assay: Anticonvulsant activity in ip dosed albino Sprague-Dawley rat measured at 0.25 hrs by maximal electroshock seizure test; type: functional
Procedure, shortened: (§3)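 Screened under the NIH anticonvulsant program in male albino Carworth Farms No. 1 mice (ip) and male albino Sprague-Dawley rats (ip or oral). Protection tested by maximal electroshock or 6 Hz (32 mA) psychomotor stimulation.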

[7] = Behavioural toxicity in ip dosed albino Sprague-Dawley rat measured at 0.25 hrs; type: organism-based; conditions: in vivo; procedure, shortened: as §2
[8] = system: Mus musculus; assay: Anticonvulsant activity in ip dosed albino Carworth Farms No. 1 mouse measured at 0.25 hrs by maximal electroshock seizure test; type: functional; conditions: Carworth Farms No. 1, ip; procedure, shortened: as §3
[9] = system: Rattus norvegicus; assay: Anticonvulsant activity in po dosed albino Sprague-Dawley rat measured at 0.5 hrs by maximal electroshock seizure test; type: functional; procedure, shortened: as §3
[10] = system: Mus musculus; assay: Anticonvulsant activity in ip dosed albino Carworth Farms No. 1 mouse measured at 0.5 hrs by 6Hz (32 mA) psychomotor seizure test; type: functional; conditions: Carworth Farms No. 1, ip; procedure, shortened: as §3
[11] = Protective index, ratio of TD50 for neurotoxicity in ip dosed albino Carworth Farms No. 1 mouse to ED50 for anticonvulsant activity in ip dosed MES albino Carworth Farms No. 1 mouse model; type: toxicity, organism-based; conditions: in vivo, read-out: Ratio TD50/ED50
Procedure, shortened: (§4)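 Male albino Carworth Farms No. 1 mice were dosed ip. Protective index = TD50/ED50, the ED50 taken from the ip maximal electroshock test.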

[12] = organism: Rattus norvegicus; assay: Frequency-dependent inhibition of voltage-gated sodium channel in rat embryonic cortical neurons assessed as current amplitude at 10 uM measured at holding potential of -80 mV by whole cell patch-clamp electrophysiology
Procedure, shortened: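 E19 rat cortical neurons cultured 7–10 days were recorded by whole-cell voltage clamp at room temperature. Compound was at 10 μM versus 0.1% DMSO. A pulse train was applied, and available current was taken as peak current at pulse N divided by peak at pulse 1.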

[13] = Protective index, ratio of TD50 for behavioural toxicity in ip dosed albino Sprague-Dawley rat to ED50 for anticonvulsant activity in ip dosed MES albino Sprague-Dawley rat model; type: organism-based; conditions: in vivo, read-out: Ratio TD50/ED50; procedure, shortened: as §2
[14] = system: Mus musculus; assay: Anticonvulsant activity in ip dosed albino Carworth Farms No. 1 mouse by maximal electroshock seizure test; type: functional; conditions: Carworth Farms No. 1, ip; procedure, shortened: as §1
[15] = system: Rattus norvegicus; assay: Anticonvulsant activity in po dosed albino Sprague-Dawley rat measured at 0.25 - 4.0 hrs by maximal electroshock seizure test; type: functional; procedure, shortened: as §1
[16] = system: Mus musculus; assay: Anticonvulsant activity in ip dosed albino Carworth Farms No. 1 mouse measured at 0.25-0.5 hrs by 6Hz (32 mA) psychomotor seizure test; type: functional; conditions: Carworth Farms No. 1, ip; procedure, shortened: as §1
[17] = Behavioural toxicity in ip dosed albino Sprague-Dawley rat measured at 1 hr; type: organism-based; conditions: in vivo; procedure, shortened: as §2
[18] = organism: Rattus norvegicus; assay: Inhibition of voltage-gated sodium channel in rat embryonic cortical neurons assessed as half-maximal voltage for steady state activation at 10 uM by whole cell patch-clamp electrophysiology (reference value: -27.1 +/- 1.3 mV)
Procedure, shortened: (§5)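 Rat embryonic day 19 cortical neurons, cultured 7–10 days, were whole-cell voltage-clamped at room temperature with 1–2 MΩ electrodes, with compound at 10 μM and 0.1% DMSO as control. Fast inactivation: 500 ms prepulses, then a test pulse. Activation: conductance G = I/(Vm − Vrev). V1/2 and k came from Boltzmann fits to individual cells, averaged (mean ± SEM), 5–7 cells per condition.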

[19] = system: Rattus norvegicus; assay: Anticonvulsant activity in po dosed albino Sprague-Dawley rat measured at 0.25 - 1 hr by maximal electroshock seizure test; type: functional; procedure, shortened: as §3
[20] = system: Mus musculus; assay: Anticonvulsant activity in ip dosed albino Carworth Farms No. 1 mouse measured at 0.25 hrs by 6Hz (32 mA) psychomotor seizure test; type: functional; conditions: Carworth Farms No. 1, ip; procedure, shortened: as §3
[21] = system: Rattus norvegicus; assay: Anticonvulsant activity in ip dosed albino Sprague-Dawley rat measured at 0.5 hrs by maximal electroshock seizure test; type: functional; procedure, shortened: as §1
[22] = organism: Rattus norvegicus; assay: Inhibition of voltage-gated sodium channel in rat embryonic cortical neurons assessed as transition of channels to slow-inactivated state at 10 uM measured at -50 mV by whole cell patch-clamp electrophysiology
Procedure, shortened: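 E19 rat cortical neurons cultured 7–10 days were recorded by whole-cell voltage clamp at room temperature, with electrodes of 1–2 MΩ. Compound was at 10 μM versus 0.1% DMSO control. Slow inactivation at −50 mV was calculated as 1 minus normalized peak INa, from 5–8 cells per condition.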

[23] = system: Rattus norvegicus; assay: Anticonvulsant activity in po dosed albino Sprague-Dawley rat measured at 1 hr by maximal electroshock seizure test; type: functional; procedure, shortened: as §3
[24] = Protective index, ratio of TD50 for behavioural toxicity in po dosed albino Sprague-Dawley rat to ED50 for anticonvulsant activity in po dosed MES albino Sprague-Dawley rat model; type: organism-based; conditions: in vivo, read-out: Ratio TD50/ED50
Procedure, shortened: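 Male albino Sprague-Dawley rats were dosed ip or orally. Protective index = TD50/ED50, the ED50 taken from maximal electroshock by the same route.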

[25] = system: Mus musculus; assay: Anticonvulsant activity in ip dosed albino Carworth Farms No. 1 mouse measured at 0.5 hrs by maximal electroshock seizure test; type: functional; conditions: Carworth Farms No. 1, ip; procedure, shortened: as §3
[26] = Behavioural toxicity in ip dosed albino Sprague-Dawley rat measured at 0.5 hrs; type: organism-based; conditions: in vivo
[27] = Behavioural toxicity in po dosed albino Sprague-Dawley rat measured at 0.5 hrs; type: organism-based; conditions: in vivo; procedure, shortened: as §2
[28] = system: Rattus norvegicus; assay: Anticonvulsant activity in po dosed albino Sprague-Dawley rat measured at 5 hrs by maximal electroshock seizure test; type: functional; procedure, shortened: as §3
[29] = system: Mus musculus; assay: Anticonvulsant activity in ip dosed albino Carworth Farms No. 1 mouse measured at 1 hr by maximal electroshock seizure test; type: functional; conditions: Carworth Farms No. 1, ip; procedure, shortened: as §3
[30] = organism: Rattus norvegicus; assay: Effect on steady state activation of voltage-gated sodium channel in rat embryonic cortical neurons at 10 uM by whole cell patch-clamp electrophysiology; procedure, shortened: as §5
[31] = system: Mus musculus; assay: Anticonvulsant activity in ip dosed albino Carworth Farms No. 1 mouse measured at 0.5 - 2.0 hrs by maximal electroshock seizure test; type: functional; conditions: Carworth Farms No. 1, ip; procedure, shortened: as §3
[32] = organism: Rattus norvegicus; assay: Inhibition of voltage-gated sodium channel in rat embryonic cortical neurons assessed as decrease in fraction of current available at 10 uM measured at -50 mV by whole cell patch-clamp electrophysiology
Procedure, shortened: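 Embryonic cortical neurons were treated with 10 μM compound or 0.1% DMSO, whole-cell voltage clamp at room temperature. Slow inactivation was assessed at −50 mV, with the fraction inactivated taken as 1 minus the normalized INa. Student's t-test; 5–8 cells per condition.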

[33] = (§6) Neurotoxicity in ip dosed albino Carworth Farms No. 1 mouse measured at 0.5 hrs by rotarod test; type: toxicity, organism-based; conditions: Carworth Farms No. 1, mouse, in vivo; procedure, shortened: as §4
[34] = organism: Rattus norvegicus; assay: Effect on steady state fast-inactivation of voltage-gated sodium channel in rat embryonic cortical neurons at 10 uM by whole cell patch-clamp electrophysiology; procedure, shortened: as §5
[35] = system: Mus musculus; assay: as §6; type: toxicity, organism-based; conditions: mouse, in vivo, 0.5 h; procedure, shortened: as §4
[36] = system: Rattus norvegicus; assay: Anticonvulsant activity in po dosed albino Sprague-Dawley rat measured at 0.5 - 4 hrs by maximal electroshock seizure test; type: functional; procedure, shortened: as §3

O=C1NC(=O)C(c2ccccc2)(c2ccccc2)N1 [PHENYTOIN]
ED50 [1]: 2.4 mg/kg
TD50 [2]: > 1000 mg/kg
ED50 [3]: 28 mg/kg

COC[C@@H](NC(C)=O)C(=O)NCc1ccc(Oc2cccc(C)c2)cc1
TD50 [4]: > 30 mg/kg
TD50 at 0.25 h [5]: 65 mg/kg
ED50 [6]: 12 mg/kg
TD50 at 0.25 h [7]: 140 mg/kg
ED50 [8]: 14 mg/kg
ED50 [9]: < 30 mg/kg
ED50 [10]: 100 mg/kg
selectivity ratio [11]: 4.6
inhibition [12]: inactive
selectivity ratio [13]: 12

CCCC(CCC)C(=O)O [VALPROIC ACID]
ED50 [8]: 270 mg/kg

C[C@H](NCc1ccc(OCc2cccc(F)c2)cc1)C(N)=O [SAFINAMIDE]
ED50 [3]: 12 mg/kg
ED50 [14]: 4.1 mg/kg

COC[C@@H](NC(C)=O)C(=O)NCc1ccc(Oc2cccc(F)c2)cc1
ED50 [15]: < 10 mg/kg
TD50 [4]: > 10 mg/kg
ED50 [8]: 5.5 mg/kg
selectivity ratio [11]: 4.2
inhibition [12]: inactive
ED50 [16]: 10 mg/kg

COC[C@@H](NC(C)=O)C(=O)NCc1ccc(Oc2cccc(OC)c2)cc1
TD50 [4]: > 30 mg/kg
TD50 at 0.25 h [5]: 85 mg/kg
ED50 [6]: 15 mg/kg
ED50 [8]: 13 mg/kg
TD50 at 1 h [17]: 120 mg/kg
V1/2 [18]: -36.8 mV
ED50 [19]: 30 mg/kg
ED50 [10]: < 100 mg/kg
selectivity ratio [11]: 6.5
inhibition [12]: inactive
selectivity ratio [13]: 8

COC[C@@H](NC(C)=O)C(=O)NCc1ccc(Oc2cccc(Cl)c2)cc1
TD50 at 0.25 h [5]: 47 mg/kg
ED50 [20]: 20 mg/kg
ED50 [21]: 5.9 mg/kg
inhibition [22]: Active
ED50 [23]: 12 mg/kg
selectivity ratio [24]: 18
ED50 [25]: 9.4 mg/kg
TD50 at 0.5 h [26]: 49 mg/kg
selectivity ratio [11]: 5
TD50 at 0.5 h [27]: 210 mg/kg
inhibition [12]: inactive
selectivity ratio [13]: 8.3

CCC1(c2ccccc2)C(=O)NC(=O)NC1=O [PHENOBARBITAL]
ED50 [28]: 9.1 mg/kg
ED50 [29]: 22 mg/kg

COC[C@@H](NC(C)=O)C(=O)NCc1ccc(Oc2ccccc2)cc1
Activity [30]: inactive
ED50 [31]: < 30 mg/kg
inhibition [32]: Active
TD50 at 0.5 h [33]: < 100 mg/kg
ED50 [10]: < 30 mg/kg
inhibition [12]: inactive
Activity [34]: inactive

COC[C@@H](NC(C)=O)C(=O)NCc1ccc(Oc2cccc(C(F)(F)F)c2)cc1
TD50 [4]: > 30 mg/kg
TD50 [35]: > 100 mg/kg
V1/2 [18]: -35.6 mV
ED50 [36]: < 30 mg/kg
ED50 [10]: < 100 mg/kg
ED50 [25]: 10 mg/kg
inhibition [12]: inactive

COC[C@@H](NC(C)=O)C(=O)NCc1ccccc1 [LACOSAMIDE]
ED50 [10]: 10 mg/kg
TD50 at 0.5 h [27]: > 500 mg/kg
